Reference: ChEMBL document CHEMBL5653613 (Mol Cancer Ther, 2013)
Activity calls are given as the source filed them. No cut-off for these calls is given here.

Tests used:
ZR-75-1 [1] = test: Inhibition of clonogenic growth in human ZR-75-1 cells incubated for 10 days by Hema-3 staining based microscopy; type: functional, cell-based; details: dose 1-5 µmol/L, time 10.0 day
In short: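 Colonies were stained with Hema-3, photographed under a microscope with a CCD camera, counted in duplicate, and expressed as % of control. Results are shown from 1 of 2 experiments.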

T47D [2] = test: Induction of apoptosis in human T47D cells assessed as viable cells at 5 umol/L incubated for 3 days by Annexin V/PI staining based flow cytometry (reference value: 95.7 %); type: functional; details: 72 h, dose 5 µmol/L, time 3 day, read-out: Activity
T47D [3] = test: Induction of apoptosis in human T47D cells assessed as late cells at 5 umol/L incubated for 3 days by Annexin V/PI staining based flow cytometry (reference value: 2.9 %); type: functional; details: dose 5 µmol/L; time 3 day; at 5 µM
ZR-75-1 [4] = test: Induction of apoptosis in human ZR-75-1 cells assessed as late cells at 5 umol/L incubated for 3 days by Annexin V/PI staining based flow cytometry (reference value: 3.8 %); type: functional; details: dose 5 µmol/L; time 3 day; at 5 µM
ZR-75-1 [5] = test: Induction of apoptosis in human ZR-75-1 cells assessed as necrotic cells at 5 umol/L incubated for 3 days by Annexin V/PI staining based flow cytometry (reference value: 0.7 %); type: functional; details: dose 5 µmol/L; time 3 day; at 5 µM
T47D [6] = test: Inhibition of cell growth of human T47D cells at 5 uM; type: functional, cell-based; details: time <= 48.0 hrs, TDE = time-dependent effect
ZR-75-1 [7] = test: Induction of polyploidy in human ZR-75-1 cells at 5 umol/L incubated for 72 hrs by microscopic analysis relative to control; type: functional; details: dose 5 µmol/L, at 5 µM
In short: (§1)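 Cells stained with Hema-3 and photographed under a light microscope with CCD camera. Polyploid cells scored as percent of the population.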

T47D [8] = test: Induction of polyploidy in human T47D cells at 10 umol/L incubated for 72 hrs by microscopic analysis relative to control; type: functional; details: dose 10 µmol/L, at 10 µM; in short: as §1
T47D [9] = test: Induction of polyploidy in human T47D cells with RON-/- at 5 umol/L incubated for 72 hrs by microscopic analysis (reference value: 83.5 %); type: functional; details: dose 5 µmol/L, at 5 µM
In short: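 Cells (2 106 per 60-mm dish) transiently transfected for 48 hours with 1 nmol/L scrambled or RON-specific siRNA, with knockdown confirmed by anti-RON Western blot. […] Polyploidy monitored and photographed by microscopy, with untransfected and scrambled-siRNA cells as comparators.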

T47D [10] = test: Inhibition of cell proliferation of human T47D cells with RON-/- at 5 umol/L incubated for 72 hrs followed by media replacement without compound measured upto 10 days by microscopic analysis; type: functional, cell-based; details: dose 5.0 µmol/L
ZR-75-1 [11] = test: Induction of cell death of human ZR-75-1 cells with RON-/- at 5 umol/L incubated for 72 hrs followed by media replacement without compound measured upto 10 days by microscopic analysis; type: functional, cell-based; details: dose 5.0 µmol/L
MCF7 [12] = test: Induction of polyploidy in human MCF7 cells assessed as cells with 16N chromosome contents at 5 uM incubated for 24 hrs by PI staining based flow cytometry (reference value: 0); type: functional
MCF7 [13] = test: Induction of polyploidy in human MCF7 cells assessed as cells with 4N chromosome contents at 5 uM incubated for 48 hrs by PI staining based flow cytometry (reference value: 36); type: functional
MCF7 [14] = test: Induction of polyploidy in human MCF7 cells assessed as cells with 2N chromosome contents at 5 uM incubated for 72 hrs by PI staining based flow cytometry (reference value: 52); type: functional
T47D [15] = test: Induction of polyploidy in human T47D cells assessed as cells with 2N chromosome contents at 5 uM incubated for 24 hrs by PI staining based flow cytometry (reference value: 48); type: functional
T47D [16] = test: Induction of polyploidy in human T47D cells assessed as cells with 4N chromosome contents at 5 uM incubated for 48 hrs by PI staining based flow cytometry (reference value: 35); type: functional
T47D [17] = test: Induction of polyploidy in human T47D cells assessed as cells with 8N chromosome contents at 5 uM incubated for 72 hrs by PI staining based flow cytometry (reference value: 0); type: functional
T47D [18] = test: Induction of polyploidy in human T47D cells assessed as cells with 16N chromosome contents at 5 uM incubated for 72 hrs by PI staining based flow cytometry (reference value: 0); type: functional
ZR-75-1 [19] = test: Induction of polyploidy in human ZR-75-1 cells assessed as cells with 8N chromosome contents at 5 uM incubated for 24 hrs by PI staining based flow cytometry (reference value: 0); type: functional
ZR-75-1 [20] = test: Induction of polyploidy in human ZR-75-1 cells assessed as cells with 2N chromosome contents at 5 uM incubated for 48 hrs by PI staining based flow cytometry (reference value: 48); type: functional
ZR-75-1 [21] = test: Induction of polyploidy in human ZR-75-1 cells assessed as cells with 8N chromosome contents at 5 uM incubated for 48 hrs by PI staining based flow cytometry (reference value: 0); type: functional
ZR-75-1 [22] = test: Induction of polyploidy in human ZR-75-1 cells assessed as cells with 2N chromosome contents at 5 uM incubated for 72 hrs by PI staining based flow cytometry (reference value: 48); type: functional
ZR-75-1 [23] = test: Induction of polyploidy in human ZR-75-1 cells assessed as cells with 8N chromosome contents at 5 uM incubated for 72 hrs by PI staining based flow cytometry (reference value: 0); type: functional
ZR-75-1 [24] = test: Induction of polyploidy in human ZR-75-1 cells assessed as cells with 16N chromosome contents at 5 uM incubated for 72 hrs by PI staining based flow cytometry (reference value: 0); type: functional
T47D [25] = test: Induction of cell cycle arrest at telophase in human T47D cells at 5 umol/L preincubated for 24 hrs followed by extensive compound washout and subsequent culturing in compound-free media measured upto 120 mins by immunofluorescence staining based analysis; type: functional; details: dose 5.0 µmol/L
In short: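 T-47D cells were treated at 37°C with 5 µmol/L for 24 h, washed extensively, then cultured in DMEM with 10% FBS for 30, 60 and 120 min. α- and γ-tubulin were detected by immunofluorescence with DAPI, imaged at 400×. The control was a 24 h preincubation with 5 µmol/L RO-3306. One of 2 experiments.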

[26] = (§2) Effect on doxorubicin resistance in human T47D cells with compound-induced polyploidy assessed as change in doxorubicin-induced cytotoxicity by measuring increase in doxorubicin IC50 at 5 umol/L preincubated for 72 hrs followed by compound washout and subsequent doxorubicin treatment for 72 hrs by MTS assay; type: functional, cell-based
[27] = (§3) Effect on bleomycin resistance in human T47D cells with compound-induced polyploidy assessed as change in bleomycin-induced cytotoxicity by measuring increase in bleomycin IC50 at 5 umol/L preincubated for 72 hrs followed by compound washout and subsequent bleomycin treatment for 72 hrs by MTS assay; type: functional, cell-based
[28] = Effect on cisplatin resistance in human T47D cells with compound-induced polyploidy assessed as change in cisplatin-induced cytotoxicity by measuring increase in cisplatin IC50 at 5 umol/L preincubated for 72 hrs followed by compound washout and subsequent cisplatin treatment for 72 hrs by MTS assay; type: functional, cell-based
[29] = as §2, with “paclitaxel” for “doxorubicin”, “paclitaxel-induced” for “doxorubicin-induced”; type: functional, cell-based
[30] = as §3, with “ZR-75-1” for “T47D”; type: functional, cell-based
T-47D (Homo sapiens) = test: Disruption of microtubule dynamics in human T-47D cells at 5 umol/L incubated upto 72 hrs by immunofluorescence staining based analysis; details: dose 5.0 µmol/L

With `CCOc1ccn(-c2ccc(F)cc2)c(=O)c1C(=O)Nc1ccc(Oc2ccnc(N)c2Cl)c(F)c1` [BMS-777607] the inhibition (ZR-75-1 [1]) was “Dose-Dependent Effect”, the viability at 5 µM (T47D [2]) was 87.3% and the Activity (T47D [3]) was 8.1%. The Activity (ZR-75-1 [4]) was 7.4%, the Activity (ZR-75-1 [5]) was 1.8% and the inhibition (T47D [6]) was “Tde”. The Activity (ZR-75-1 [7]) was 82%, the Activity (T47D [8]) was 86% and the Activity (T47D [9]) was 79.4%. For the same compound, the inhibition (T47D [10]) was “inactive”, the Activity (ZR-75-1 [11]) was “inactive” and the Activity (MCF7 [12]) was 0. For the same compound, the Activity (MCF7 [13]) was 38, the Activity (MCF7 [14]) was 12 and the Activity (T47D [15]) was 7.5. The Activity (T47D [16]) was 22, the Activity (T47D [17]) was 21 and the Activity (T47D [18]) was 18.5. For the same compound, the Activity (ZR-75-1 [19]) was 14, the Activity (ZR-75-1 [20]) was 4.5 and the Activity (ZR-75-1 [21]) was 20. For the same compound, the Activity (ZR-75-1 [22]) was 5, the Activity (ZR-75-1 [23]) was 20 and the Activity (ZR-75-1 [24]) was 32. For the same compound, the Activity (T47D [25]) was “Active”, the IC50 [26] was 1420 nM and the IC50 [27] was 2720 nM. For the same compound, the IC50 [28] was 9.1 nM, the IC50 [29] was 31.6 nM and the IC50 [30] was 2260 nM. For the same compound, the Activity (T-47D (Homo sapiens)) was “Active”.
